Measured values collected from several papers.
Protocols differ between the studies behind these lines. pIC50: −log10 of the molar value.
Cell line: SW-620
Read-out: cell growth or viability

SMILES | method | tested at | time | endpoint | result
Cc1cc(C)n(C(=S)[S][Au][PH](CCCCCC[PH]([Au][S]C(=S)n2nc(C)cc2C)(c2ccccc2)c2ccccc2)(c2ccccc2)c2ccccc2)n1 |  |  |  | GI50 | 1260 nM
CC(C)C[C@H](NC(=O)[C@H](Cc1ccccc1)NC(=O)c1cnccn1)B(O)O | ATP luminescence |  |  | pIC50 | 8.05
O=C(/C=C/c1ccc2c(=O)n(Cc3ccc(F)cc3)cnc2c1)NO | SRB |  | 48 h | pIC50 | 5.99
COc1ccc(C(=O)/C=C/c2ccccc2Br)cc1S(N)(=O)=O | SRB | 10 µM |  | inhibition | 146%
COc1cccc(Oc2ccccc2NC(=O)CNC(=O)c2cccc3ccccc23)c1 | SRB |  | 48 h | GI50 | 166 nM
COc1ccc(C(=O)/C=C/c2cccc(Cl)c2Cl)cc1S(N)(=O)=O | SRB | 10 µM |  | inhibition | 147%
CC(=O)Nc1cccc(-n2c(=O)n(C3CC3)c(=O)c3c(Nc4ccc(I)cc4F)n(C)c(=O)c(C)c32)c1 | resazurin | 50 nM | 72 h | viability | 25.7%
COc1ccc(C(=O)/C=C/c2cccc(Br)c2)cc1S(N)(=O)=O | SRB | 10 µM |  | inhibition | 120%
O=C(/C=C/c1ccc2ncn(Cc3ccccc3)c(=O)c2c1)NO | SRB |  | 48 h | pIC50 | 5.82
COc1ccc(C(=O)/C=C/c2c(F)cccc2Cl)cc1S(N)(=O)=O | SRB |  | 48 h | GI50 | 3600 nM
O=C(/C=C/c1ccc2c(=O)n(Cc3ccccc3F)cnc2c1)NO | SRB |  | 48 h | pIC50 | 5.75
COc1ccc(C(=O)/C=C/c2cccnc2)cc1S(N)(=O)=O | SRB | 10 µM |  | inhibition | 87%
O=C(/C=C/c1ccc2ncn(Cc3ccc(Cl)cc3)c(=O)c2c1)NO | SRB |  | 48 h | pIC50 | 5.59
CC[C@H](C)C(=O)O[C@H]1C[C@@H](C)C=C2C=C[C@H](C)[C@H](CC[C@@H]3C[C@@H](O)CC(=O)O3)[C@H]21 | SRB |  | 72 h | IC50 | 0.03 µg/mL
O=C(/C=C/c1ccc2c(=O)n(CCO)cnc2c1)NO | SRB |  | 48 h | pIC50 | 5.43
CC(C)n1c(/C=C/C(O)CC(O)CC(=O)O)c(-c2ccc(F)cc2)c2ccccc21 (stereo not shown) | SRB |  | 72 h | IC50 | 0.49 µg/mL
